This is a sample that favours compounds with a hit; in the whole collection about 27% have one here.
CYP2C9 inh: blockers of cytochrome P450 2C9 activity – biochemical, luminescence, ADME assay, primary screen; hit rate 20% among 96,000; AID 777, 2007; CYP2C9 Supersomes, luciferin-H conversion; inhibition, % at 5 µM; P11712;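 active = blocking of liver enzyme CYP2C9 beyond about 50% at 5 µM, limit read from the data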
CYP2C19 inh: blockers of cytochrome P450 2C19 activity – biochemical, luminescence, ADME assay, primary screen. P33261. CYP2C19 Supersomes, luciferin-H EGE luminescence, 30 min. inhibition, % at 5 µM. hit rate 21% among 96,000. AID 778, 2007;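 active = CYP2C19 inhibition above a set limit at 5 µM in the primary screen, cut at about 50% in these data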
Target sequence (P33261 whole entry, looked up): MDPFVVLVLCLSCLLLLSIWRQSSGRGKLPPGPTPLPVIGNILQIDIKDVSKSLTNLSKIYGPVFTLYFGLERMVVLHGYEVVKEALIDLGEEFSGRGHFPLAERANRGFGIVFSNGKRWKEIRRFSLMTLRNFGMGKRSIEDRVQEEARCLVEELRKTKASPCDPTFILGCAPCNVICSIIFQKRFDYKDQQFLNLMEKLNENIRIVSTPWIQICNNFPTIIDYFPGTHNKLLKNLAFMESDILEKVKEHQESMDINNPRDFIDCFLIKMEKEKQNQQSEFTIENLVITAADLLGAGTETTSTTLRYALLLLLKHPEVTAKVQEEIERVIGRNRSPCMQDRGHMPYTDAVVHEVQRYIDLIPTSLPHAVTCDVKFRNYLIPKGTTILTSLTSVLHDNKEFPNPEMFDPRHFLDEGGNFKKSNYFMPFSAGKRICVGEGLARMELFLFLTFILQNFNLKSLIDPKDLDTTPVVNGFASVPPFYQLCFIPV
Rev-RRE block: HIV-1 Rev-RRE binding inhibitors, primary screen, biochemical, FRET, protein-RNA interaction. Rev peptide-RRE RNA binding. P05866. inhibition, % at 8 µM. hit rate 0.79% among 97,000. AID 704, 2007;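 active = inhibition above the screen-wide mean plus 3 SD, cut at about 35% in these data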
Target sequence (P05866 whole entry, looked up): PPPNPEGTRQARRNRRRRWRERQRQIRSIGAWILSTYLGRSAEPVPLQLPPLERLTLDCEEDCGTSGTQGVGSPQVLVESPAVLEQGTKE
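System: Cy5-labelled duplex RRE RNA binding fluorescein-labelled HIV Rev peptide; Signal: fluorescein-to-Cy5 FRET, 480 nm excitation; Also added: labelled Rev peptide; Compound: one concentration, 8 µM nominal; Buffer or medium: HEPES pH 7.5 salt buffer with EDTA; Read-out: % inhibition of FRET ratio versus controls; Schedule: 5 min preincubation and 15 min binding, 25 °C.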
Cav32 inh: Cav3.2 calcium influx blockers – cell-based, Fluo-4 calcium fluorescence, FDSS, MLSMR library, primary screen | Voltage-dependent T-type calcium channel subunit alpha-1H (Homo sapiens), O95180 | Cav3.2-expressing cells; stronger effect = lower value | B-score at 10 µM | hit rate 4% among 100,000;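 active = single-dose well whose peak fluorescence ratio is a statistical outlier from its plate by either plate-standardised score or position-corrected B-score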
CYP2C19 act: human CYP2C19 activators, primary screen, biochemical, luminescence; Cytochrome P450 2C19 (Homo sapiens), P33261; recombinant CYP2C19, luciferin-H EGE luminescence; stronger effect = higher value; 0 = fully inhibited enzyme, 1 = untreated enzyme; activation factor at 5 µM; 96,000 tested, under 10 active; AID 1025, 2008;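 active = activation factor of at least 2 at 5 µM in the primary screen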
CYP2C9 act: human CYP2C9 activators, primary screen, biochemical, luminescence; Cytochrome P450 2C9 (Homo sapiens), P11712; recombinant CYP2C9, luciferin-H conversion; stronger effect = higher value; factor 1 = untreated enzyme, 0 = blocked; activation factor at 5 µM; hit rate 1.4% among 96,000; AID 1024, 2008;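 active = activation factor of 2 or more for CYP2C9 at a 5 µM dose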
Of the large screens only hits and unclear results are named; the others gave an inactive call; [ ] = remark or other dose.

CC(C)N1C(=O)C2C(C(=O)NCc3ccccc3)C3C=CC2(O3)C1C(=O)NC(C)(C)C (stereo unspecified)	none
CCC(C(=O)Nc1ccccc1C(=O)N1CCOCC1)N1C(=O)c2ccccc2C1=O (stereo unspecified)	none
CCC(=O)N1CCN(c2ccccc2NC(=O)COc2ccccc2Cl)CC1	CYP2C9 inh 94, CYP2C19 inh 87
COC(=O)C1=C(C)NC(=O)C1(Nc1ccc(Cl)cn1)C(F)(F)F (stereo unspecified)	CYP2C19 inh 70
O=C(O)CC(=O)Nc1cc(Cl)ccc1O	none
Cc1nn(Cc2ccc(Cl)c(Cl)c2)c(C)c1NC(=O)c1cc(-c2ccco2)on1	Cav32 inh -5.7 (no result: CYP2C9 inh, CYP2C19 inh, Rev-RRE block, CYP2C19 act, CYP2C9 act)
CC(=O)NC(c1ccccc1)c1cccnc1 (stereo unspecified)	none
COc1cccc(C(=O)Nc2cc(C(F)(F)F)ccc2Cl)c1	CYP2C9 act 2.7
Cc1noc(C)c1COc1ccc(C(=O)OCC(=O)N2CC3(C)CC2CC(C)(C)C3)cc1 (stereo unspecified)	CYP2C9 inh 53, CYP2C19 inh 64
COc1ccc(C)cc1NC(=O)c1ccoc1C	none
Nc1ncnc2c1nc(Br)n2[C@@H]1O[C@@H]2COP(=O)(O)O[C@H]2[C@H]1O	none (no result: CYP2C9 inh, CYP2C19 inh, Rev-RRE block, CYP2C19 act, CYP2C9 act)
CC(C)C(C(=O)NCC1CCCO1)N(Cc1ccco1)C(=O)CNS(=O)(=O)c1ccc(F)cc1 (stereo unspecified)	none
COCC(=O)Nc1ccc(N(C)C)cc1	none
N#CC1=C2SCN(Cc3ccccc3)CN2C(=O)CC1c1ccc2c(c1)OCO2 (stereo unspecified)	CYP2C9 inh 59, CYP2C19 inh 54
COc1ccc(-c2csc(NC(=O)C3COc4ccccc4O3)n2)cc1OC (stereo unspecified)	none (no result: CYP2C9 inh, CYP2C19 inh, Rev-RRE block, CYP2C19 act, CYP2C9 act)
O=C(NCCNc1ccc([N+](=O)[O-])cc1C(F)(F)F)c1ccccc1F	CYP2C19 inh 92
O=C(CCN1CCOCC1)NCC1COc2ccccc2O1 (stereo unspecified)	none (no result: CYP2C9 inh, CYP2C19 inh, CYP2C19 act, CYP2C9 act)
CCN(CC)CCNC1=CC(=O)OC12CCCCC2	none (no result: CYP2C9 inh, CYP2C19 inh, CYP2C19 act, CYP2C9 act)
C1CCC(c2nn3c(-c4n[nH]c5c4CCC5)nnc3s2)CC1	CYP2C19 inh 87
CCOC(=O)c1sc2cccc(Cl)c2c1N	none (no result: CYP2C9 inh, CYP2C19 inh, CYP2C19 act, CYP2C9 act)
CCCCC1=CC2=CC(=O)C(C)(OC(=O)CC)C(=O)C2=CN1C1CCCC1 (stereo unspecified)	none (no result: CYP2C9 inh, CYP2C19 inh, Rev-RRE block, CYP2C19 act, CYP2C9 act)
O=C(CSc1nc2ccccc2c(=O)[nH]1)N1CCCCCC1	none
CS(=O)(=O)N1CCCC(C(=O)NCc2ccccc2Cl)C1 (stereo unspecified)	none
COc1cccc(C(c2nnnn2Cc2ccc(F)cc2)N2CCC(C(N)=O)CC2)c1OC (stereo unspecified)	none
COc1ccc(-c2nc(CS(=O)CC(=O)N3CCCC3)c(C)o2)cc1 (stereo unspecified)	CYP2C9 inh 71 (no result: Rev-RRE block)
Cc1ccc2nc(SCC(=O)c3ccc(Cl)s3)[nH]c2c1	CYP2C9 inh 60
CCCCC1(C)NC(=O)c2c(C)sc(C(=O)OCC)c2N1 (stereo unspecified)	CYP2C9 inh 94
COc1cccc2cc(C(=O)N3CCN(c4ccccc4F)CC3)c(=O)oc12	CYP2C9 inh 51
O=c1oc2cc(Oc3c([N+](=O)[O-])cc(C(F)(F)F)cc3[N+](=O)[O-])ccc2c2c1CCCC2	none
COc1ccc(-c2cc(N)n(S(=O)(=O)c3ccc(C)cc3)n2)c(OC)c1	none
Cc1csc2nc(CCNS(=O)(=O)c3cccs3)cn12	CYP2C19 inh 70
COc1ccccc1C(c1nnnn1Cc1ccccc1)N1CCN(c2nc3ccccc3s2)CC1 (stereo unspecified)	CYP2C9 inh 55.6, Cav32 inh -4.22 (no result: Rev-RRE block)
Cc1ccc(S(=O)(=O)NCCNc2ccc([N+](=O)[O-])cc2C(F)(F)F)cc1	CYP2C9 inh 77
COc1ccc(N2CCN(C(=O)c3ccncc3)CC2)cc1	CYP2C19 inh 79
Brc1cnc(N2CCOCC2)nc1N1CCCCC1	CYP2C19 inh 58.3
O=C(Nc1ccc(Cl)cc1)C1CCCN(S(=O)(=O)c2cnc[nH]2)C1 (stereo unspecified)	CYP2C9 inh 87.9, CYP2C19 inh 89.7
O=C(Nc1ccc(OC(F)(F)F)cc1)C1CCCN(S(=O)(=O)c2cccnc2)C1 (stereo unspecified)	CYP2C19 inh 99
CC(C)NS(=O)(=O)c1ccc(CCC(=O)Nc2cc(Cl)ccc2Oc2ccccc2)cc1	CYP2C9 inh 67 (no result: Cav32 inh)
Cc1cccc(C(=O)N[C@@H]2c3ccccc3C[C@@H]2O)n1	none (no result: CYP2C9 inh, CYP2C19 inh, Rev-RRE block, CYP2C19 act, CYP2C9 act)
Cc1cc(C)c(OCCCCn2cnc3ccccc3c2=O)c(C)c1	none
COc1cc(NC(=S)NN2CCOCC2)cc(OC)c1	none (no result: CYP2C9 inh, CYP2C19 inh, CYP2C19 act, CYP2C9 act)
Cn1nc(C(F)(F)F)c(/C=N/OC(=O)c2ccccc2)c1Cl	none
CN1c2ccsc2C(O)=C(C(=S)Nc2ccccc2)S1(=O)=O	CYP2C9 inh 78
Clc1ccc(CSc2nnc(-c3cccnc3)n2Cc2ccco2)c(Cl)c1	CYP2C9 inh 62.1, CYP2C19 inh 75.4
CC(C)CNC(=O)c1ccccc1NC(=O)Nc1ccccc1	CYP2C9 inh 52.2
Cc1cc(C(=O)COC(=O)CCc2nc3ccccc3s2)c(C)n1C	none
Cc1ccc(C(=O)Nc2onc(C)c2C#N)cc1	CYP2C9 inh 58
S=C(NCCc1ccccc1)Nc1ccc(Cl)cc1Cl	CYP2C19 inh 85.6, Cav32 inh -5.11
CCC(=O)Nc1ccc(Oc2ccc3c(c2)C(=O)N(c2ccc(O)cc2)C3=O)cc1	CYP2C19 inh 77 (no result: Cav32 inh)
CCc1cc(-c2n[nH]c(=S)n2-c2cccc(C)c2)cs1	CYP2C19 inh 63.3 (no result: Cav32 inh)
O=C(CSc1ncn(-c2ccccc2)n1)Nc1ccc(Br)cn1	CYP2C9 inh 58.1, CYP2C19 inh 75.1, Cav32 inh -5.41
COC(=O)C(O)(CC(=O)Nc1cc(Cl)ccc1Cl)C(F)(F)F (stereo unspecified)	none (no result: CYP2C9 inh, CYP2C19 inh, CYP2C19 act, CYP2C9 act)
CCOc1ccc(Cl)cc1S(=O)(=O)n1nnc2ccccc21	CYP2C19 inh 98, CYP2C9 act 2
Cc1c(-n2cc(C(=O)c3cc(Br)ccc3O)cc(C#N)c2=O)c(=O)n(-c2ccccc2)n1C	CYP2C9 inh 64, Rev-RRE block 74[fluorescence artefact?]
COC(=O)c1cc(OC)c(OC)cc1NC(=S)N1CCN(Cc2ccccc2)CC1	CYP2C19 inh 100.0 (no result: Cav32 inh)
CCOC(=O)c1c(C)[nH]c(C(=O)CSc2ccccc2)c1C	CYP2C9 inh 96.4, CYP2C19 inh 84.3 (no result: Rev-RRE block)
Cc1occc1C(=O)Nc1ccc(Br)cc1F	CYP2C19 inh 50
CC(C)c1ccccc1N=C1SCCN1C1CCS(=O)(=O)C1 (stereo unspecified)	CYP2C19 inh 58.3

Source: PubChem BioAssay
